Results reported in ChEMBL document CHEMBL1157478, “Pyrrolo[2,1-c][1,4]benzodiazepine-beta-glucuronide prodrugs with a potential for selective therapy of solid tumors by PMT and ADEPT strategies” (Bioorg Med Chem Lett, 2008).
The source made the active and inactive calls. The rule behind the calls is not given here.

How the values were obtained:
[1] = tested on: HT-29; test: Cytotoxicity against human HT29 cells by MTT assay; assay type: functional, cell-based
[2] = tested on: HT-29; test: Cytotoxicity against human HT29 cells in presence of beta-glucuronidase by MTT assay; assay type: functional, cell-based
[3] = tested on: HT-29; test: Induction of cell shrinkage in human HT29 cells after 2 hrs; assay type: functional, cell-based
How it was run: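 HT-29 adenocarcinoma cells were incubated 2 h with compound alone. Morphology (shrinkage) was examined under the microscope against untreated control cells.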

[4] = tested on: HT-29; test: Activation factor, ratio of IC50 for human HT29 cells to IC50 for human HT29 cells in presence of beta-glucuronidase; assay type: functional
[5] = tested on: HT-29; test: Induction of cell shrinkage in human HT29 cells after 2 hrs in presence of beta-glucuronidase; assay type: functional, cell-based
How it was run: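 HT-29 adenocarcinoma cells were incubated 2 h with compound plus the enzyme beta-glucuronidase. Shrinkage was scored by microscopic examination of cell morphology against untreated control cells.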

SMILES	IC50 [1]	IC50 [2]	Activity [3]	Ratio IC50 [4]	Activity [5]
COc1cc2c(cc1OCc1ccccc1)N(C(=O)OCc1ccc(O[C@@H]3O[C@H](C(=O)O)[C@@H](O)[C@H](O)[C@H]3O)c([N+](=O)[O-])c1)C(O)[C@@H]1CCCN1C2=O (stereo partly specified)	5280 µmol	41.68 µmol	inactive	126.67	Active
COc1cc2c(cc1OCCCCCOc1cc3c(cc1OC)C(=O)N1CCC[C@H]1C(=O)N3)N=C[C@@H]1CCCN1C2=O	8.12 µmol				
COc1cc2c(cc1O)N=C[C@@H]1CCCN1C2=O	30.19 µmol		Active		
COc1cc2c(cc1OCCCCCOc1cc3c(cc1OC)C(=O)N1CCC[C@H]1C(O)N3C(=O)OCc1ccc(O[C@@H]3O[C@H](C(=O)O)[C@@H](O)[C@H](O)[C@H]3O)c([N+](=O)[O-])c1)NC(=O)[C@@H]1CCCN1C2=O (stereo partly specified)	2690 µmol	12.88 µmol		208.85	
